Measurements reported in the array DNA melting data of Ke et al. (doi:10.1101/2024.01.08.574731).

Experiments:
[1] = melting temperature; fluorescence melt of hairpins on a sequencing array, two-state fit, raised by 9.35 °C to match UV melts; conditions: sodium 0.088 M
Summary of the method: (§1)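 Library hairpins on a sequenced MiSeq flow cell carried annealed Cy3 and quencher oligos, and their Cy3 fluorescence was imaged in 50 mM Na-HEPES pH 8.0 with 25 mM NaCl, in 2.5 °C steps up to 60 °C. Signals were normalised to Cy3 before quenching and to control constructs. Melting temperature and folding enthalpy were obtained from bootstrapped two-state fits, combined by inverse-variance weighting across four replicates, and the fitted temperatures were then raised by 9.35 °C to match UV melts.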

[2] = folding enthalpy; higher = less favourable; fluorescence melt of hairpins on a sequencing array, two-state fit; conditions: sodium 0.088 M
Summary of the method: as §1

Sequence	Tm [1] [°C]	folding enthalpy [2] [kcal/mol]
GCATACGAAAGTATGC ((((((....))))))	67.9	-35.3
GCATAGAAATATGC (((((....)))))	43.3	-21.9
GCATAGCGAAAGCAAGGC ((.(.((....)).).))	37.9	-14
GCATAGCGAAAGCAGTGC (((..((....))..)))	53.7	-17
GCATAGCGAAAGCGAGGC ((.(.((....)).).))	54.4	-13.3
GCATAGCGAAAGCTGAGC ((..(((....)))..))	46	-15.7
GCATAGGGAAACCTGTGC (((.(((....))).)))	50.3	-33.6
GCATATCGAAAGATGTGC (((.(((....))).)))	55.4	-36.5
GCATATCGAAAGATTGC (((.(((....))))))	46.6	-25.9
GCATCAACGAAAGTTTGC (((..(((....))))))	30.8	-16.9
GCATCAGGAAACTAATGC ((((.((....)).))))	31.5	-22.6
GCATCAGGAAACTGACGC ((.((((....)))).))	44.5	-30
GCATCATCGAAAGATTGC (((..(((....))))))	30.8	-19.8
GCATCCGAAAGGAAATGC ((((((....)))..)))	46.1	-25.3
GCATCCGAAAGGAGCTGC ((((((....)))..)))	50.6	-19.2
GCATCCGAAAGGAGTTGC ((((((....)))..)))	37.9	-15.4
GCATCCGAAAGGATCTGC ((((((....)))..)))	46.5	-17.1
GCATCCGGAAACGGATAC (.(((((....))))).)	39.7	-16.9
GCATCGCGAAAGCATTGC (((..((....))..)))	37.7	-13.1

Sequence	Tm [1] [°C]	folding enthalpy [2] [kcal/mol]
GCATCGCGAAAGCCAAGC ((.(.((....)).).))	27.5	-9.2
GCATCGCGAAAGCCGTGC (((..((....))..)))	45.1	-19.3
GCATCGCGAAAGCGTGGC ((..(((....)))..))	54.7	-15.8
GCATCGCGAAAGCTACGC ((.(.((....)).).))	32.8	-8.55
GCATCGGGAAACCAACGC ((.(.((....)).).))	28.3	-17.7
GCATCGGGAAACCGACGC ((.((((....)))).))	50.4	-42.1
GCATCGGGAAACTGATGC (((((.(....).)))))	55.7	-37.2
GCATCTGCGAAAGCATGC (((..(((....))))))	39.8	-14.4
GCATCTGGAAACAGATGC (((((((....)))))))	67.3	-47.9
GCATGAGCGAAAGCTTGC (((..(((....))))))	45.6	-14.1
GCATGATCGAAAGATTGC (((..(((....))))))	32.6	-19.9
GCATGCCCGAAAGGGTGC (((..(((....))))))	44.4	-14.3
GCATGCCGAAAGGCCTGC (((.(((....))).)))	55.9	-31.6
GCATGCGAAAGCAATTGC ((((((....)))..)))	44.1	-19.5
GCATGCGAAAGCACATGC ((((((....)))..)))	51	-19
GCATGCGAAAGCACGTGC ((((((....)))..)))	39.8	-19.2
GCATGCGAAAGCACTGC ((((((....))).)))	51.3	-22.3
GCATGCGAAAGCACTTGC ((((((....)))..)))	37.7	-15.4
GCATGCGAAAGCAGATGC ((((((....)))..)))	51.4	-24.6
